# Source: ChEMBL document CHEMBL3352136, “Vinylated linear P2 pyrimidinyloxyphenylglycine based inhibitors of the HCV NS3/4A protease and corresponding macrocycles” (Bioorg Med Chem, 2014)
# Experiments:
# [1] = biological target: Hepatitis C virus serine protease, NS3/NS4A (Hepatitis C virus, UniProt A3EZI9+D2K2A8); assay: (§1) Inhibition of HCV genotype 1a NS3/4A protease using Ac-DED(Edans)EEAbu-psi[COO]ASK(Dabcyl)-NH2 as substrate by FRET assay; set-up: species or system Hepatitis C virus subtype 1a
# In short: (§2)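 Full-length NS3/4A (protease–helicase/NTPase, genotype 1a) measured by FRET. Buffer: 50 mM HEPES pH 7.5, 10 mM DTT, 40% glycerol, 0.1% n-octyl-β-D-glucoside, 3.3% DMSO. Ki values derived.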
# [2] = Solubility of the compound in PBS after 2 hrs by LC-MS/MS analysis; type: physicochemical
# In short: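 DMSO stock (10 mM) added to PBS to 1% final DMSO, rotated in glass vials 2 h at 37 °C. Centrifuged 10,000g for 30 min, then supernatant quantified by LC–MS/MS. Upper detection limit 100 µM.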
# [3] = Apparent permeability from apical to basolateral side in human Caco2 cells; type: ADME, cell-based; conditions: Caco-2
# In short: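 Caco-2 monolayers on polycarbonate filter inserts, cells kept in 90% air/10% CO2. Compound diluted from 10 mM DMSO stock to 10 µM (final DMSO 0.1%) in FASSIF pH 7.4 on apical donor side. Receiver is HBSS pH 7.4 with 1% (w/v) BSA. Run at 37 °C with 500 rpm stirring. Receiver sampled at 15, 30 and 60 min, donor sampled at 60 min for mass balance. Membrane integrity checked afterwards, LC/MS/MS read-out, at least triplicates.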
# [4] = (§3) Intrinsic clearance in human liver microsomes preincubated for 5 mins by LC/MS/MS analysis; type: ADME; conditions: liver microsomes
# In short: (§4)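 Compound at 1 µM preincubated 5 min at 37 °C with pooled human liver microsomes (0.5 mg/mL) in 0.1 M potassium phosphate pH 7.4. Reaction started with NADPH (1 mM final) and stopped at 0, 5, 15 and 40 min with ice-cold acetonitrile containing internal standard. LC/MS/MS read-out. ln(% remaining) regressed linearly on time; t1/2 and Clint derived assuming first-order kinetics. Dextromethorphan (3 µM) and midazolam (5 µM) served as CYP2D6/CYP3A4 controls.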
# [5] = (§5) Half life in human liver microsomes preincubated for 5 mins by LC/MS/MS analysis; type: ADME; conditions: liver microsomes; in short: as §4
# Hepatitis C virus [6] = assay: Antiviral activity against HCV genotype 1b infected in human Huh-7 cells by firefly luciferase assay; type: functional, cell-based, Hepacivirus hominis
# In short: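 Huh-7 cells carrying a subgenomic HCV genotype 1b replicon with firefly luciferase reporter; EC50 derived from luciferase signal.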
# [7] = biological target: Hepatitis C virus serine protease, NS3/NS4A (Hepatitis C virus, UniProt A3EZI9+D2K2A8, A156T); assay: Inhibition of HCV NS3/4A protease A156T mutant using Ac-DED(Edans)EEAbu-psi[COO]ASK(Dabcyl)-NH2 as substrate by FRET assay; set-up: species or system Hepacivirus hominis
# [8] = biological target: Hepatitis C virus serine protease, NS3/NS4A (Hepatitis C virus, UniProt A3EZI9+D2K2A8, D168V); assay: Inhibition of HCV NS3/4A protease D168V mutant using Ac-DED(Edans)EEAbu-psi[COO]ASK(Dabcyl)-NH2 as substrate by FRET assay; set-up: species or system Hepacivirus hominis
# [9] = biological target: Hepatitis C virus serine protease, NS3/NS4A (Hepatitis C virus, UniProt A3EZI9+D2K2A8, R155K); assay: Inhibition of HCV NS3/4A protease R155K mutant using Ac-DED(Edans)EEAbu-psi[COO]ASK(Dabcyl)-NH2 as substrate by FRET assay; set-up: species or system Hepacivirus hominis
# Liver microsome [10] = assay: as §3; type: ADME; conditions: microsomes, 5 min; in short: as §4
# Liver microsome [11] = assay: as §5; type: ADME; conditions: microsomes; in short: as §4
# [12] = biological target: Hepatitis C virus serine protease, NS3/NS4A (Hepatitis C virus, UniProt D2K2A8+A3EZI9); assay: as §1; set-up: species or system Hepatitis C virus subtype 1a; in short: as §2
# Hepatitis C virus [13] = assay: Antiviral activity against HCV genotype 1a; type: functional, Hepacivirus hominis; conditions: subtype 1a
smiles,measurement,setting,value
C=CCCCS(=O)(=O)NC(=O)[C@H](CCC)NC(=O)[C@@H]1C[C@@H](Oc2cc(-c3ccccc3)nc3cc(OC)ccc23)CN1C(=O)[C@@H](NC(=O)OC(C)(C)C)C(C)(C)C,Ki,[1],300 nM
C=CCCCS(=O)(=O)NC(=O)c1ccccc1NC(=O)[C@@H](NC(=O)[C@@H](NC(=O)OCCC=C)C(C)(C)C)c1ccc(Oc2cc(C=C)nc(-c3ccccc3)n2)cc1,Ki,[1],110 nM
C=CCCCS(=O)(=O)NC(=O)[C@H](CCC)NC(=O)[C@@H](NC(=O)[C@@H](NC(=O)OC(C)(C)C)C(C)(C)C)c1ccc(Oc2cc(-c3ccccc3)nc3cc(OC)ccc23)c(C=C)c1,Ki,[1],63 nM
COc1cc(Oc2ccc(C3NC(=O)[C@H](NC(=O)OC(C)(C)C)CCCCC/C=C/CCCS(=O)(=O)NC(=O)c4ccccc4NC3=O)cc2)nc(-c2ccccc2)n1 (stereo in doubt; 29L),Ki,[1],110 nM
same,solubility at 2 h,[2],51 µM
same,Papp,[3],0.35 ×10⁻⁶ cm/s
same,microsomal CLint,[4],87 µL/min/mg
same,half-life,[5],16 min
C=CCCCS(=O)(=O)NC(=O)c1ccccc1NC(=O)[C@H](NC(=O)[C@@H](NC(=O)OC(C)(C)C)C(C)(C)C)c1ccc(Oc2cc(OC)nc(-c3ccccc3)n2)c(C=C)c1,Ki,[1],33 nM
same,EC50,Hepatitis C virus [6],> 10000 nM
COc1ccc2c(O[C@@H]3C[C@@H](C(=O)Nc4ccccc4C(=O)NS(=O)(=O)c4ccccc4)N(C(=O)[C@@H](NC(=O)OC(C)(C)C)C(C)(C)C)C3)cc(-c3ccccc3)nc2c1,Ki,[1],830 nM
CCC[C@@H]1NC(=O)[C@@H](NC(=O)[C@@H](NC(=O)OC(C)(C)C)C(C)(C)C)c2ccc(cc2)Oc2cc(nc(-c3ccccc3)n2)/C=C/CCCS(=O)(=O)NC1=O,Ki,[1],2400 nM
CC(C)(C)NC(=O)N[C@H](C(=O)N1C[C@H]2[C@@H]([C@H]1C(=O)NC(CC1CCC1)C(=O)C(N)=O)C2(C)C)C(C)(C)C (stereo partly specified) [BOCEPREVIR],Ki,[1],14 nM
COc1ccc2c(O[C@@H]3C[C@H]4C(=O)N[C@]5(C(=O)O)C[C@H]5/C=C\CCCCC[C@H](NC(=O)OC5CCCC5)C(=O)N4C3)cc(-c3csc(NC(C)C)n3)nc2c1,Ki,[1],0.3 nM
"COc1cc(Oc2ccc(C3NC(=O)[C@H](NC(=O)OC(C)(C)C)CCCCC/C=C/CCCS(=O)(=O)NC(=O)c4ccccc4NC3=O)cc2)nc(-c2ccccc2)n1 (single isomer, unassigned; diastereomer 2)",Ki,[1],80 nM
same,Ki,[7],160 nM
same,Ki,[8],600 nM
same,Ki,[9],220 nM
same,Papp,[3],0.15 ×10⁻⁶ cm/s
same,microsomal intrinsic clearance,Liver microsome [10],137 µL/min/mg
same,t1/2,Liver microsome [11],10 min
same,EC50,Hepatitis C virus [6],15000 nM
"COc1cc(Oc2ccc(C3NC(=O)[C@H](NC(=O)OC(C)(C)C)CCCCCCCCCCS(=O)(=O)NC(=O)c4ccccc4NC3=O)cc2)nc(-c2ccccc2)n1 (single isomer, unassigned; diastereomer 2)",Ki,[1],110 nM
COc1cc(Oc2ccc(C3NC(=O)[C@H](NC(=O)OC(C)(C)C)CCCCCCCCCCS(=O)(=O)NC(=O)c4ccccc4NC3=O)cc2)nc(-c2ccccc2)n1 (stereo in doubt; 31L),Ki,[12],110 nM
C=CCCCS(=O)(=O)NC(=O)c1ccccc1NC(=O)[C@@H](NC(=O)OC(C)(C)C)c1ccc(Oc2cc(OC)nc(-c3ccccc3)n2)cc1,Ki,[1],600 nM
same,solubility at 2 h,[2],93 µM
same,Papp A→B,[3],4 ×10⁻⁶ cm/s
same,microsomal CLint,[4],86 µL/min/mg
same,half-life,[5],16 min
COc1cc(Oc2ccc(C3NC(=O)[C@H](NC(=O)OC(C)(C)C)CCCCC/C=C/CCS(=O)(=O)NC(=O)c4ccccc4NC3=O)cc2)nc(-c2ccccc2)n1 (stereo partly specified),Ki,[1],220 nM
C=CCCCS(=O)(=O)NC(=O)c1ccccc1NC(=O)[C@@H](NC(=O)[C@@H](NC(=O)OC(C)(C)C)C(C)(C)C)c1ccc(Oc2cc(OC)nc(-c3ccccc3)n2)c(C=C)c1,Ki,[1],26 nM
same,solubility at 2 h,[2],66 µM
same,Papp A→B,[3],1.7 ×10⁻⁶ cm/s
same,microsomal CLint,[4],17 µL/min/mg
same,half-life,[5],83 min
same,EC50,Hepatitis C virus [6],> 10000 nM
COc1ccc2c(O[C@@H]3C[C@H]4C(=O)N[C@]5(C(=O)NS(=O)(=O)C6CC6)C[C@H]5/C=C\CCCCN(C)C(=O)[C@@H]4C3)cc(-c3nc(C(C)C)cs3)nc2c1C,Ki,[1],0.36 nM
same,EC50,Hepatitis C virus [13],7.8 nM
C=CCCCS(=O)(=O)NC(=O)c1ccccc1NC(=O)[C@@H](NC(=O)OC(C)(C)C)c1ccc(Oc2cc(OC)nc(-c3ccccc3)n2)c(C=C)c1,Ki,[1],190 nM
same,solubility at 2 h,[2],101 µM
same,Papp A→B,[3],1 ×10⁻⁶ cm/s
COc1cc(Oc2ccc3cc2/C=C/CCS(=O)(=O)NC(=O)c2ccccc2NC(=O)[C@H]3NC(=O)OC(C)(C)C)nc(-c2ccccc2)n1,Ki,[1],1300 nM
C=CCCCS(=O)(=O)NC(=O)c1ccccc1NC(=O)[C@H]1NC(=O)[C@H](C(C)(C)C)NC(=O)OCC/C=C/c2cc(nc(-c3ccccc3)n2)Oc2ccc1cc2,Ki,[1],390 nM
COc1ccc2c(Oc3ccc([C@H](NC(=O)[C@@H](NC(=O)OC(C)(C)C)C(C)(C)C)C(=O)Nc4ccccc4C(=O)NS(=O)(=O)c4ccccc4)cc3)cc(-c3ccccc3)nc2c1,Ki,[1],310 nM
C=CCCCS(=O)(=O)NC(=O)[C@H](CCC)NC(=O)[C@H]1NC(=O)[C@H](C(C)(C)C)NC(=O)OCC/C=C/c2cc(nc(-c3ccccc3)n2)Oc2ccc1cc2,Ki,[1],1570 nM
CC[C@@H]1C[C@]1(NC(=O)[C@@H]1C[C@@H]2CN1C(=O)[C@H](C(C)(C)C)NC(=O)OCC(C)(C)CCCCc1cccc3c1CN(C3)C(=O)O2)C(=O)NS(=O)(=O)C1CC1,Ki,[1],0.05 nM
same,EC50,Hepatitis C virus [13],5 nM
C=CCCCS(=O)(=O)NC(=O)c1ccccc1NC(=O)[C@@H](NC(=O)[C@@H](NC(=O)OC(C)(C)C)C(C)(C)C)c1ccc(Oc2cc(OC)nc(-c3ccccc3)n2)cc1,Ki,[1],95 nM
same,solubility at 2 h,[2],33 µM
same,Papp A→B,[3],0.22 ×10⁻⁶ cm/s
same,microsomal CLint,[4],64 µL/min/mg
same,half-life,[5],22 min
COc1cc(Oc2ccc3cc2/C=C/CCS(=O)(=O)NC(=O)c2ccccc2NC(=O)[C@H]3NC(=O)[C@@H](NC(=O)OC(C)(C)C)C(C)(C)C)nc(-c2ccccc2)n1,Ki,[1],630 nM
C=CCCCCC[C@H](NC(=O)OC(C)(C)C)C(=O)N[C@H](C(=O)Nc1ccccc1C(=O)NS(=O)(=O)CCCC=C)c1ccc(Oc2cc(OC)nc(-c3ccccc3)n2)cc1,Ki,[1],230 nM
same,solubility at 2 h,[2],91 µM
same,Papp A→B,[3],0.22 ×10⁻⁶ cm/s
same,microsomal CLint,[4],60 µL/min/mg
same,half-life,[5],23 min
CC(C)(C)OC(=O)N[C@H](C(=O)N[C@@H]1C(=O)Nc2ccccc2C(=O)NS(=O)(=O)CCC/C=C/c2cc(nc(-c3ccccc3)n2)Oc2ccc1cc2)C(C)(C)C,Ki,[1],660 nM
C=CCCCS(=O)(=O)NC(=O)c1ccccc1NC(=O)[C@@H](NC(=O)OC(C)(C)C)c1ccc(Oc2cc(C=C)nc(-c3ccccc3)n2)cc1,Ki,[1],220 nM
COc1cc(Oc2ccc(C3NC(=O)[C@H](NC(=O)OC(C)(C)C)CCCCCCCCCS(=O)(=O)NC(=O)c4ccccc4NC3=O)cc2)nc(-c2ccccc2)n1 (stereo partly specified),Ki,[1],130 nM
CCC[C@H](NC(=O)C1[C@H]2CCC[C@H]2CN1C(=O)[C@@H](NC(=O)[C@@H](NC(=O)c1cnccn1)C1CCCCC1)C(C)(C)C)C(=O)C(=O)NC1CC1 (stereo partly specified),Ki,[1],40 nM
same,EC50,Hepatitis C virus [13],350 nM
C=CCCCS(=O)(=O)NC(=O)c1ccccc1NC(=O)[C@@H](NC(=O)[C@@H](NC(=O)OC(C)(C)C)C(C)(C)C)c1ccc(Oc2cc(-c3ccccc3)nc3cc(OC)ccc23)c(C=C)c1,EC50,Hepatitis C virus [6],5400 nM
C=CCCCS(=O)(=O)NC(=O)c1ccccc1NC(=O)[C@H](NC(=O)[C@@H](NC(=O)OC(C)(C)C)C(C)(C)C)c1ccc(Oc2cc(-c3ccccc3)nc3cc(OC)ccc23)c(C=C)c1,EC50,Hepatitis C virus [6],5400 nM
C=CCCS(=O)(=O)NC(=O)c1ccccc1NC(=O)[C@@H](NC(=O)OC(C)(C)C)c1ccc(Oc2cc(OC)nc(-c3ccccc3)n2)c(C=C)c1,Ki,[1],370 nM
